Compounds with a hit are over-represented: about 1.5% of the library has one in this group of screens.
NR2E3 ag-1 = activates human photoreceptor nuclear receptor NR2E3; Q9Y5X4; 0.12% of 320,000 active; AID 2300; inhibition of corepressor binding, % at 4.78 µM; GST-NR2E3/biotin-RetCOR TR-FRET, 1536-well;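 active = percent inhibition above the cutoff of mean plus 3 SD of all tested compounds, set per screening campaign, cut at about 20% in these data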
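System: GST-tagged NR2E3 plus biotinylated RetCOR corepressor; Amount: 1.35 nM GST-tagged NR2E3 final; Dosing: single nominal compound dose of 4.8 µM; Schedule: 5 h incubation at 4 °C; Technique: TR-FRET with europium anti-GST and streptavidin-D2, 340 nm excitation; Controls: biotin wells as high control, 0.6% DMSO wells as low control.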
NR2E3 ag-2 = human photoreceptor-specific nuclear receptor agonism; CHO-S Gal4-NCOR/VP16-NR2E3 two-hybrid, luciferase; inhibition of corepressor binding, % at 3.98 µM; 0.35% of 360,000 active;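 active = inhibition above the mean of all tested compounds plus 3 SD, cut at about 70% in these data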;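 note: higher means lower luciferase signal from less NR2E3 corepressor binding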
Jurkat NFkB inh = inhibitors of the PMA/ionomycin-induced NF-kB reporter in Jurkat cells; inhibition, % at 4 µM; AID 435003; 0.53% of 330,000 active; PMA/ionomycin-induced NF-kB luciferase reporter, luminescence; in the data active = inhibition above about 50%
697 NFkB inh = inhibitors of the PMA/ionomycin-induced NF-kB reporter in 697 B cells. 697 B-cell NF-kB luciferase reporter, 16 h. inhibition, % at 4 µM. 0.33% of 330,000 active. AID 435022; in the data active = inhibition above about 35%
GASC-1 inh = inhibitors of human GASC-1 (JMJD2C) demethylase; Q9H3R0; inhibition, % at 2.35 µM; GST-JMJD2C(1-420) H3K9me3 demethylation, DELFIA europium; 0.069% of 330,000 active;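 active = more than half of a compound's replicate wells show inhibition beyond 50%, single wells judged on their own value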;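 note: signal counts dimethyl H3K9 product captured on neutravidin plate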
Target sequence (Q9H3R0 1-420 limits assumed): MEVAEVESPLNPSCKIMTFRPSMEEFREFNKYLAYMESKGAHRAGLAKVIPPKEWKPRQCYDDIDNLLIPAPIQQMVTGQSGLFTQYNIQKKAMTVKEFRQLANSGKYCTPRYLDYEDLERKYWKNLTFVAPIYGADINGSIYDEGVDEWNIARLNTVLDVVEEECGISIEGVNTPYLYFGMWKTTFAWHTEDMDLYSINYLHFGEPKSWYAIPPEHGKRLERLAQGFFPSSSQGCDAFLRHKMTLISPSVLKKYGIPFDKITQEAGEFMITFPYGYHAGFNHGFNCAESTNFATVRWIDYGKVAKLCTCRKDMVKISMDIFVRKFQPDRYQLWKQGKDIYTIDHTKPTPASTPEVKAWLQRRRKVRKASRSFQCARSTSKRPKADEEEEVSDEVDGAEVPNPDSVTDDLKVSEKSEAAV
GalR3 antagonist = antagonists of human GalR3 | HEK293 GalR3-CNG cAMP membrane potential fluorescence; galR3 body fused to GalR1 C-terminus | O60755 | inhibition, % at 3 µM | AID 651719 | 0.44% of 360,000 active;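 active = inhibition above the screen-wide average plus 3 SD, cut at about 13% in these data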;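 note: forskolin and galanin both at EC90 stimulate the cells; cAMP rise reported by CNG channel membrane potential dye signal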
Target sequence (O60755 1-299 limits assumed): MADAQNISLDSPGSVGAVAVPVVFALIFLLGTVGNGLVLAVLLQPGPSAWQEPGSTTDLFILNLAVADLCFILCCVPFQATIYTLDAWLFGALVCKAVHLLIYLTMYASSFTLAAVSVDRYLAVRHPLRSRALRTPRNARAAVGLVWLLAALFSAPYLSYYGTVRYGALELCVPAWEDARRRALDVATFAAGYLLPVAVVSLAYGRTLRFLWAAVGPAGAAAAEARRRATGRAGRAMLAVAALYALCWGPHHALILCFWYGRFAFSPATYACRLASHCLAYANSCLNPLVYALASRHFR
Jurkat NFkB conf = lowers PMA/ionomycin-induced NF-kB signal in Jurkat cells | shares compounds with Jurkat NFkB inh | Jurkat NF-kB luciferase, 16 h | inhibition, % at 4 µM | 27% of 2,700 active;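 active = inhibition reaching about 45% at 4 µM in either replicate, limit read from the data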
A number is an active result.

For Cc1c(NC(=O)c2cc(-c3ccccc3)nc3ccccc23)c(=O)n(-c2ccccc2)n1C the results were NR2E3 ag-2 inactive, Jurkat NFkB inh inactive, 697 NFkB inh inactive, GASC-1 inh inactive and GalR3 antagonist inactive.
Screening Cc1ccc(CNC(=O)Cc2ccc(-c3ccccc3)cc2)cc1 returned NR2E3 ag-1 inactive, NR2E3 ag-2 inactive, Jurkat NFkB inh 63, 697 NFkB inh inactive, GASC-1 inh inactive, GalR3 antagonist inactive and Jurkat NFkB conf inactive.
`CC(=O)N1CCc2cc(S(=O)(=O)N3c4ccccc4CC3C)ccc21` (stereo not drawn) gave NR2E3 ag-1 inactive, NR2E3 ag-2 inactive, Jurkat NFkB inh 53, 697 NFkB inh inactive, GASC-1 inh inactive, GalR3 antagonist inactive and Jurkat NFkB conf inactive.
For CC1=CC(C)(C)N(S(=O)(=O)c2ccc(C)cc2)c2cc(C)ccc21 the results were NR2E3 ag-1 inactive, NR2E3 ag-2 inactive, Jurkat NFkB inh 50, 697 NFkB inh inactive, GASC-1 inh inactive, GalR3 antagonist inactive and Jurkat NFkB conf 53.
CN(Cc1ccco1)C(=O)Cn1c(=O)oc2cc(S(=O)(=O)NCc3ccccc3)ccc21 was read as NR2E3 ag-1 inactive, NR2E3 ag-2 inactive, Jurkat NFkB inh inactive, 697 NFkB inh inactive, GASC-1 inh inactive and GalR3 antagonist inactive.
Screening COc1ccc(NC(=O)CSc2nc(SC)ns2)cc1 returned NR2E3 ag-1 inactive, NR2E3 ag-2 inactive, Jurkat NFkB inh inactive, 697 NFkB inh inactive, GASC-1 inh inactive, GalR3 antagonist inactive and Jurkat NFkB conf inactive.
For O=Cc1nccc2ccccc12 the results were NR2E3 ag-2 inactive and GalR3 antagonist inactive.
For Cc1ccc(-c2nc3ccc(Cl)cc3n2OC(C)C(=O)O)cc1 (stereo not drawn) the results were NR2E3 ag-1 inactive, NR2E3 ag-2 inactive, Jurkat NFkB inh inactive, 697 NFkB inh inactive, GASC-1 inh inactive, GalR3 antagonist inactive and Jurkat NFkB conf inactive.
For COC(=O)[C@@]12C[C@@H](CC(=O)NCC3CCCCC3)C(=O)N(Cc3ccc4c(c3)OCO4)C1=CCC(C)(C)C2 the results were GalR3 antagonist inactive.
`CCCCc1c(-c2ccccc2OC)ncn1Cc1ccc(F)c(F)c1` gave GalR3 antagonist inactive.
Screening COC(=O)c1ccc(Nc2cc(C)nc3ccc(C)cc23)cc1 returned NR2E3 ag-1 inactive, NR2E3 ag-2 inactive, Jurkat NFkB inh 59, 697 NFkB inh inactive, GASC-1 inh inactive, GalR3 antagonist inactive and Jurkat NFkB conf inactive.
For COc1ccc(-c2nc3ccccc3s2)cc1NC(C)=O the results were NR2E3 ag-1 inactive, NR2E3 ag-2 inactive, Jurkat NFkB inh inactive, 697 NFkB inh inactive, GASC-1 inh inactive, GalR3 antagonist inactive and Jurkat NFkB conf inactive.
Screening O=C(CSc1nnc(-c2ccccc2Br)o1)N1CCOCC1 returned NR2E3 ag-1 inactive, NR2E3 ag-2 inactive, Jurkat NFkB inh inactive, 697 NFkB inh inactive, GASC-1 inh inactive and GalR3 antagonist inactive.
`O=C(Nc1ccccc1)c1ccc(S(=O)(=O)Nc2cccc(O)c2)cc1` gave NR2E3 ag-1 inactive, NR2E3 ag-2 inactive, Jurkat NFkB inh inactive, 697 NFkB inh inactive, GASC-1 inh inactive and GalR3 antagonist inactive.
Screening c1ccc(CSC2=NNC(c3ccccn3)S2)cc1 (stereo not drawn) returned NR2E3 ag-1 inactive, NR2E3 ag-2 inactive, Jurkat NFkB inh 71, 697 NFkB inh inactive, GASC-1 inh inactive, GalR3 antagonist inactive and Jurkat NFkB conf inactive.
Cn1c(=O)oc2cc(S(=O)(=O)N3CCCc4ccccc43)ccc21 was read as NR2E3 ag-1 inactive, NR2E3 ag-2 inactive, Jurkat NFkB inh 55, 697 NFkB inh inactive, GASC-1 inh inactive and Jurkat NFkB conf inactive.
For CC(C(=O)O)c1ccc(-c2ccccc2)c(F)c1 (stereo not drawn) the results were NR2E3 ag-1 inactive, NR2E3 ag-2 inactive, Jurkat NFkB inh inactive, 697 NFkB inh inactive, GASC-1 inh inactive and GalR3 antagonist inactive.
`Cc1ccc2nc(-c3ccc(-c4ccccn4)s3)cn2c1` gave NR2E3 ag-1 inactive, NR2E3 ag-2 inactive, Jurkat NFkB inh inactive, 697 NFkB inh inactive, GASC-1 inh inactive and GalR3 antagonist inactive.
Screening COc1nc(-c2ccccc2)cc(-c2ccc3c(c2)OCO3)c1C#N returned NR2E3 ag-1 inactive, NR2E3 ag-2 inactive, Jurkat NFkB inh 57, 697 NFkB inh inactive, GASC-1 inh inactive, GalR3 antagonist inactive and Jurkat NFkB conf inactive.
`COc1cc(=O)[nH]c(SCC(=O)Nc2nc3c(s2)CCCC3)n1` gave NR2E3 ag-1 inactive, NR2E3 ag-2 inactive, Jurkat NFkB inh inactive, 697 NFkB inh inactive, GASC-1 inh inactive and GalR3 antagonist inactive.
`O=C(c1cc([N+](=O)[O-])ccc1N1CCOCC1)N1CCN(c2ccccc2)CC1` gave NR2E3 ag-1 inactive, NR2E3 ag-2 inactive, Jurkat NFkB inh 74, 697 NFkB inh inactive, GASC-1 inh inactive, GalR3 antagonist inactive and Jurkat NFkB conf inactive.
Screening CC1CCN(S(=O)(=O)c2ccc(N=NC3=C(O)CC(C)(C)CC3=O)cc2)CC1 returned NR2E3 ag-1 inactive, NR2E3 ag-2 inactive, Jurkat NFkB inh inactive, 697 NFkB inh inactive, GASC-1 inh inactive and GalR3 antagonist inactive.
For COc1ccc(C(=O)Nc2ccnn2C2CCN(C(=O)c3cccnc3)CC2)cc1 the results were NR2E3 ag-1 inactive, NR2E3 ag-2 inactive, Jurkat NFkB inh inactive, 697 NFkB inh inactive, GASC-1 inh inactive and GalR3 antagonist inactive.
`Cc1ccc(-c2noc(CCC(=O)NCC3CCCO3)n2)cc1` (stereo not drawn) gave NR2E3 ag-1 inactive, NR2E3 ag-2 inactive, Jurkat NFkB inh inactive, 697 NFkB inh inactive, GASC-1 inh inactive and GalR3 antagonist inactive.
`COc1ccc(C)cc1NC(=O)c1nnn(Cc2cc(C)ccc2C)c1N` gave NR2E3 ag-1 inactive, NR2E3 ag-2 inactive, Jurkat NFkB inh inactive, 697 NFkB inh inactive, GASC-1 inh inactive and GalR3 antagonist inactive.
For CC(C)OC(=O)[C@H]1[C@H](c2ccc(Cl)cc2)[C@@](C#N)(C(N)=O)[C@@H]2C=CC(C(N)=O)=CN21 the results were NR2E3 ag-2 inactive and GASC-1 inh inactive.
O=C(NCCOc1ccccc1F)c1cc([N+](=O)[O-])ccc1N1CCOCC1 was read as NR2E3 ag-1 inactive, NR2E3 ag-2 inactive, Jurkat NFkB inh 57, 697 NFkB inh inactive, GASC-1 inh inactive, GalR3 antagonist inactive and Jurkat NFkB conf inactive.
`CCC/C(O)=C1\C(=O)CC(C)(C)CC1=Nc1ccc(OC)cc1OC` gave NR2E3 ag-1 inactive, NR2E3 ag-2 inactive, Jurkat NFkB inh 62, 697 NFkB inh inactive, GASC-1 inh inactive, GalR3 antagonist inactive and Jurkat NFkB conf inactive.

Bioassay records (PubChem BioAssay)
